In ChEMBL document CHEMBL2040816, “Design, synthesis, and structure-activity relationship studies of novel millepachine derivatives as potent antiproliferative agents” (Eur J Med Chem, 2012):

Legend:
Assay type in all cases: functional, cell-based
HepG2 = experiment: Antiproliferative activity against human HepG2 cells after 24 hrs by MTT assay; conditions: HepG2, 24 h
In short: (§1)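 MTT assay. 1 × 10⁴ cells per well were plated and incubated 24 h before dye was added (20 µL of 5 mg/mL MTT in PBS per well), then incubated until a purple precipitate formed. Precipitate dissolved in 150 µL DMSO after medium removal, then absorbance read.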

SW-620 = experiment: Antiproliferative activity against human SW620 cells after 24 hrs by MTT assay; conditions: SW-620, 24 h; in short: as §1
HCT-116 = experiment: Antiproliferative activity against human HCT116 cells after 24 hrs by MTT assay; conditions: HCT-116, 24 h; in short: as §1
SK-OV-3 = experiment: Antiproliferative activity against human SKOV3 cells after 24 hrs by MTT assay; conditions: SK-OV-3, 24 h; in short: as §1
HT-29 = experiment: Antiproliferative activity against human HT-29 cells after 24 hrs by MTT assay; conditions: HT-29, 24 h; in short: as §1
K562 = experiment: Antiproliferative activity against human K562 cells after 24 hrs by MTT assay; conditions: K562, 24 h; in short: as §1

Row | IC50 (HepG2) [µM] | IC50 (SW-620) [µM] | IC50 (HCT-116) [µM] | IC50 (SK-OV-3) [µM] | IC50 (HT-29) [µM] | IC50 (K562) [µM] | SMILES
1 | > 10 | > 10 | > 10 | > 10 | > 10 | > 10 | COc1ccc(C(=O)/C=C/c2ccc(O)c(Br)c2)c2c1C=CC(C)(C)O2
2 | 2.61 | 3.52 | 8.88 | 3.42 | 3.73 | 7.77 | COc1ccc(C(=O)/C=C/c2ccc([N+](=O)[O-])cc2)c2c1C=CC(C)(C)O2
3 | > 10 | > 10 | > 10 | > 10 | > 10 | > 10 | COc1ccc(C(=O)/C=C/c2ccsc2)c2c1C=CC(C)(C)O2
4 | > 10 | > 10 | > 10 | > 10 | > 10 | > 10 | COc1ccc(C(=O)/C=C/c2cccs2)c2c1C=CC(C)(C)O2
5 | 0.21 | 2.14 | 5.82 | 7.65 | 4.48 | 3.67 | COc1ccc(C(=O)/C=C/c2ccc3ccccc3c2)c2c1C=CC(C)(C)O2
6 | > 10 | > 10 | > 10 | > 10 | > 10 | > 10 | COc1cc(OC)c(OC)cc1/C=C/C(=O)c1ccc(OC)c2c1OC(C)(C)C=C2
7 | > 10 | > 10 | > 10 | 9.36 | > 10 | > 10 | COc1cccc(/C=C/C(=O)c2ccc(OC)c3c2OC(C)(C)C=C3)c1
8 | > 10 | 9.15 | 7.65 | 9.7 | > 10 | > 10 | COc1ccc(C(=O)/C=C/c2cc(OC)c(OC)c(OC)c2)c2c1C=CC(C)(C)O2
9 | > 10 | > 10 | > 10 | 7.2 | > 6.6 | > 10 | COc1ccc(C(=O)/C=C/c2ccc(-n3ccnc3)cc2)c2c1C=CC(C)(C)O2
10 | > 10 | > 10 | > 10 | > 10 | > 10 | > 10 | COc1ccc(C(=O)/C=C/c2ccc(F)cc2)c2c1C=CC(C)(C)O2
11 | > 10 | > 10 | > 10 | > 10 | > 10 | > 10 | COc1ccc(C(=O)/C=C/c2ccc(Br)cc2)c2c1C=CC(C)(C)O2
12 | > 10 | > 10 | > 10 | > 10 | > 10 | > 10 | COc1ccc(C(=O)/C=C/c2ccco2)c2c1C=CC(C)(C)O2
13 | > 10 | > 10 | > 10 | > 10 | > 10 | > 10 | COc1ccccc1/C=C/C(=O)c1ccc(OC)c2c1OC(C)(C)C=C2
14 | > 10 | > 10 | > 10 | > 10 | > 10 | > 10 | COc1ccc(C(=O)/C=C/c2cccc(F)c2)c2c1C=CC(C)(C)O2
15 | 6.64 | 4.23 | 5.24 | 6.27 | 4.97 | 5.51 | COc1ccc(C(=O)/C=C/c2cc(Cl)ccc2O)c2c1C=CC(C)(C)O2
16 | > 10 | > 10 | > 10 | > 10 | > 10 | > 10 | COc1ccc(C(=O)/C=C/c2ccccc2Cl)c2c1C=CC(C)(C)O2
17 | > 10 | 7.7 | 9.44 | 9.94 | 7.58 | 9.03 | COc1ccc(C(=O)/C=C/c2ccc(Cl)c(Cl)c2)c2c1C=CC(C)(C)O2
18 | 0.73 | 0.57 | 1.92 | 2.75 | 1.87 | 3.5 | COc1ccc(C(=O)/C=C/c2ccc(N(C)C)cc2)c2c1C=CC(C)(C)O2
